Screening results deposited in PubChem by several laboratories.
Only a selection was taken, and hits are over-represented in it overall.
V-ATPase pH = regulators of yeast V-ATPase proton transport; 350,000 compounds, 0.37% hits; AID 504577; S. cerevisiae, pHLuorin cytosolic pH fluorescence; response, % at 10 µM; in the data active means response mostly above about 7.3%, no sharp cut-off; inactive means mostly below about 5.4%; further: actives read high
Dynein cargo inh = blocks dynein driven cargo transport along microtubules; 3617.4 mouse cells, GR-EGFP nuclear translocation imaging; test concentration mostly 20 µM; stimulated with dexamethasone, 1 µM; hits give low values; z-score, hits read low; 220,000 compounds, 0.47% hits; AID 1381;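 active means plate z-score of nuclear minus cytoplasmic receptor signal below a set negative limit, without overly bright fluorescence or cell loss, cut at about -3.5 in these data, passing the limit was not always enough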;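 further: z-score of nuclear minus cytoplasmic ring GR-EGFP intensity difference per well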
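Buffer or medium: Induction medium lacking tetracycline, stripped serum | Also added: Dexamethasone agonist, 1.0 µM final, for 30 min | Timing: 48 h induction, 1 h compound, 30 min dex at 37 °C | Detection: Formaldehyde fixation, Hoechst nuclear stain, 10x automated fluorescence imaging | Measure: Nuclear versus cytoplasmic GR-EGFP signal, averaged per well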
ABCB6 inh MLPCN = human ABCB6 transporter inhibition; Q9NP58; 360,000 compounds, 0.19% hits; fluorescence ratio to DMSO, % at 10 µM; K562-ABCB6 porphyrin accumulation, flow cytometry, 1 h; hits give low values;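 active means fluorescence ratio to DMSO below 75%, the collection mean minus 3 SD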;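 further: signal is porphyrin accumulated inside mitochondria; lower ratio means ABCB6 inhibition with less porphyrin fluorescence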
p-CIP stab down = lowers stability of the mouse p/CIP coactivator protein; decrease of EGFP signal, % at 10 µM; Q05BA5; F442A p/CIP-EGFP cells, EGFP fluorescence, 16 h; 290,000 compounds, 0.01% hits; AID 1984;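 active means EGFP signal decrease of at least 30% at 10 µM or well 3 SD below plate mean, unless failing retest; inactive means the rest, including hits failing retest or dose response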
KCC2 mod = modulates chloride dependent transport by human KCC2 | Q9H2X9 | KCC2 cells, thallium flux FluoZin-2 fluorescence | B-score of Tl+ flux slope (higher = more flux/activation; lower = inhibition) at 10 µM | 190,000 compounds, 2.2% hits | AID 1456;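 active means thallium flux slope and its plate-corrected score both differing from the plate sample mean at a set confidence after two filtering rounds, in either direction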;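 further: slope of fluorescence scaled to starting intensity during 10 to 20 s after thallium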
Target sequence (Q9H2X9 whole entry, looked up): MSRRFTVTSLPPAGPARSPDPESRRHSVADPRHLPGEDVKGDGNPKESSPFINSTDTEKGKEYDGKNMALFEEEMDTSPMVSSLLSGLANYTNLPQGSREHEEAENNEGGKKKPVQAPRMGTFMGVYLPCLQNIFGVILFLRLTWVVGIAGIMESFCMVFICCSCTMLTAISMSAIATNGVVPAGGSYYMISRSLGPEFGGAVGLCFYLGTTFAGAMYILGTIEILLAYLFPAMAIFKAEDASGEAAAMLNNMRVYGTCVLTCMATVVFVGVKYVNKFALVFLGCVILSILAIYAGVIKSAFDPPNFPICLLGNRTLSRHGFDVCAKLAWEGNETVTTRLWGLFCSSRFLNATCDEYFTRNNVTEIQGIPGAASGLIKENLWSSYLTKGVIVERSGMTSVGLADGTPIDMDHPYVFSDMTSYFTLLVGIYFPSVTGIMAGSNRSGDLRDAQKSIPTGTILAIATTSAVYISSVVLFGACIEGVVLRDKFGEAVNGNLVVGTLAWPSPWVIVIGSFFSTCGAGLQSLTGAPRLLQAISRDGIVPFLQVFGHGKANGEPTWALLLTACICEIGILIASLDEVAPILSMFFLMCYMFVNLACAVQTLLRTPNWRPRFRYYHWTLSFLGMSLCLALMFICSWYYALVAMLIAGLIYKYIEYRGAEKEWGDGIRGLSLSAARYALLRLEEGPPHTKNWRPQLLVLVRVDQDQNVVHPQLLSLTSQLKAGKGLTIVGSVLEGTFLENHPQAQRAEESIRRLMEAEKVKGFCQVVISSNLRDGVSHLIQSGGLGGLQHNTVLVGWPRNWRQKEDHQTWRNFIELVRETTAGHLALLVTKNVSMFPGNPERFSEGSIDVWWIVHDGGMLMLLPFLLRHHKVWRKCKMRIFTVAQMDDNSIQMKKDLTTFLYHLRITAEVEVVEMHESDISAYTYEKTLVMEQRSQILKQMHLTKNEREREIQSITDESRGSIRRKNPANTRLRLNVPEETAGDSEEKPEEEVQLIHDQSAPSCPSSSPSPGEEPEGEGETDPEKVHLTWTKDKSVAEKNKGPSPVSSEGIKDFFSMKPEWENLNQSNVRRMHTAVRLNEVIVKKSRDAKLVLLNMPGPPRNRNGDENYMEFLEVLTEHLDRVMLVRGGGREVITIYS
V-ATPase pH SP = regulators of yeast V-ATPase proton transport | AID 602197 | 980 compounds, 2% hits | shares compounds with V-ATPase pH | S. cerevisiae pHLuorin cytosolic pH | response, % at 10 µM; in the data active means response above about 24%
Each line names hits and unclear results; the compound was inactive in the other large screens (follow-up assays come after a bar, where shown).

CCC(NC(=O)c1ccc(C#CC2(O)CCCCC2)cc1)C(=O)O (stereo not given)	V-ATPase pH 12 | V-ATPase pH SP inactive
O=C(O)CSc1nnc(-c2ccc3c(c2)OCO3)o1	none
COc1ccc(/C=N/NC(=O)c2nnn(-c3nonc3N)c2-c2cccs2)c(OC)c1	none (no result: Dynein cargo inh, KCC2 mod)
CCC(=O)N1Cc2cc(C(=O)NCC(F)(F)F)nc(-c3cccc(-c4cncnc4)c3)c2[C@H]1CCO	none (no result: V-ATPase pH, Dynein cargo inh, p-CIP stab down, KCC2 mod)
COc1cc2ccccc2cc1C(=O)N/N=C/c1cccnc1	V-ATPase pH 21 (no result: Dynein cargo inh, KCC2 mod) | V-ATPase pH SP inactive
CC(c1ccon1)N(C)Cc1c(C(=O)N(C)Cc2ccccc2)nc2ccccn12 (stereo not given)	V-ATPase pH 8.1 | V-ATPase pH SP inactive
Cn1c2ccc(F)cc2c2nnc(SCC(=O)Nc3cccc(O)c3)nc21	V-ATPase pH 10.8 (no result: Dynein cargo inh, KCC2 mod) | V-ATPase pH SP inactive
O=c1c2cc(F)ccc2sn1-c1ccccc1	none (no result: Dynein cargo inh, p-CIP stab down, KCC2 mod)
CCN1C(=O)/C(=C\c2ccncc2)SC1=Nc1ccc(C)c(C)c1	none
C=CCn1c(O)c(N=NC(=O)OCC)c2ccccc21	none | V-ATPase pH SP inactive
CCOC(=O)c1cnc(SC)nc1N	none
COc1ccccc1CNS(=O)(=O)c1ccc2c(c1)CCCN2C(C)=O	V-ATPase pH 12 (no result: Dynein cargo inh, KCC2 mod) | V-ATPase pH SP inactive
CCOC(=O)c1cnc2c(C(=O)OC)cccc2c1NCc1cccnc1	none
CCOc1ccc(NC(=O)CCc2nnc3ccc(N4CCC(C)CC4)nn23)cc1	none (no result: Dynein cargo inh, KCC2 mod)
Cc1ccc(C2=N/C(=C\c3c(C)nn(-c4ccccc4)c3N3CCCC3)C(=O)O2)cc1	V-ATPase pH 71 | V-ATPase pH SP inactive
COc1ccc2c(=O)cc(-c3ccccc3F)oc2c1	V-ATPase pH 5.7 | V-ATPase pH SP inactive
COc1ccc(/C=C/C(=O)NC(=S)Nc2cc([N+](=O)[O-])ccc2O)cc1OC	none
Cc1nn(-c2ccccc2)c(Cl)c1/C=C1\SC(=S)N(C)C1=O	none
O=C(NCC1(N2CCCCC2)CCCCC1)c1ccc(S(=O)(=O)N2CCCC2)cc1	V-ATPase pH 7.8 | V-ATPase pH SP inactive
CC(C)c1ccc(C2c3[nH]c4ccccc4c3C[C@H]3C(=O)N(c4ccccc4C(=O)N4CCC[C@@H]4C(=O)O)C(=O)N23)cc1 (stereo not given in full)	none (no result: Dynein cargo inh, KCC2 mod)
O=C(Nc1ccccc1OC(=O)c1ccccc1)c1ccccc1	V-ATPase pH 15 (no result: Dynein cargo inh, p-CIP stab down, KCC2 mod) | V-ATPase pH SP inactive
CN(C)S(=O)(=O)c1ccc(C(=O)NCC(=O)Nc2ccc(F)c(F)c2)cc1	V-ATPase pH 7.0 (no result: Dynein cargo inh, KCC2 mod) | V-ATPase pH SP inactive
COc1ccc(/C=C2\CCn3c2nc2cc(C(=O)O)ccc2c3=O)cc1O	V-ATPase pH 10 | V-ATPase pH SP inactive
COC(=O)c1ccc(OC(=O)c2ccc(OC)cc2)c(OC)c1	none
CN(NC1OC(=O)c2ccccc21)c1ccc(C(F)(F)F)cc1[N+](=O)[O-] (stereo not given)	none
CC1CCN(C(=O)Cn2cnc3c(cnn3C(C)(C)C)c2=O)CC1	V-ATPase pH 10.9 | V-ATPase pH SP inactive
COc1c(S(=O)(=O)N2CCN(C)CC2)ccc(Cl)c1Cl	none (no result: Dynein cargo inh, KCC2 mod)
COc1ccc(N(CC(=O)Nc2cccc3ccccc23)S(C)(=O)=O)cc1	V-ATPase pH 8.5 (no result: Dynein cargo inh, KCC2 mod) | V-ATPase pH SP inactive
CC1Oc2ccccc2N(CC(=O)c2cccc(Cl)c2)C1=O (stereo not given)	V-ATPase pH 8.0 | V-ATPase pH SP inactive
Nn1cnnc1SCC(=O)N1CCc2ccccc2C1	none (no result: Dynein cargo inh, p-CIP stab down, KCC2 mod)
Cc1ccc(C(=O)N[C@H](C(=O)Nc2ccc(N3CCOCC3)cc2)C(C)C)cc1	none (no result: Dynein cargo inh, p-CIP stab down, KCC2 mod)
O=[N+]([O-])c1cc(-c2csc(NCCc3nc4cc(Cl)c(N5CCCCC5)cc4n3CCCO)n2)ccc1Cl	V-ATPase pH 10 (no result: Dynein cargo inh, p-CIP stab down, KCC2 mod) | V-ATPase pH SP inactive
C=CCc1ccc(OCCOCCN(C)C)c(OC)c1	V-ATPase pH 12 (no result: KCC2 mod) | V-ATPase pH SP inactive
CC(C)NC(=O)c1cc2ccccc2o1	none
CCOC(=O)NC(Nc1ccc(S(N)(=O)=O)cc1)(C(=O)OCC)C(F)(F)F (stereo not given)	V-ATPase pH 13 | V-ATPase pH SP inactive
CCCNC(=O)COC(=O)CCC(=O)c1ccc(F)cc1	none | V-ATPase pH SP inactive
CC(=O)Nc1c(-c2cc(=O)oc3cc(C)ccc23)oc2ccccc12	none (no result: Dynein cargo inh, KCC2 mod)
O=C(O)c1ccc(C(=O)C(=O)c2ccccc2)cc1	none
Cc1ccc(C(=O)Nc2nccc(-c3cccs3)n2)cc1	V-ATPase pH 8.5 | V-ATPase pH SP inactive
O=c1c2ccccc2nnn1CCc1ccccc1	none (no result: Dynein cargo inh, p-CIP stab down, KCC2 mod)
COCCCNC(=O)COc1ccc(S(=O)(=O)NCc2ccccc2)cc1Cl	none (no result: KCC2 mod)
N#Cc1ccccc1S(=O)(=O)N1CCN(c2cnccn2)CC1	none
CC(=O)Nc1nc2ccccc2n1CCOc1ccccc1	none
C=C1C[C@@H]2C[C@@H]2CN(S(=O)(=O)c2ccc(C)cc2)[C@@H]1c1ccco1	none (no result: V-ATPase pH, Dynein cargo inh, p-CIP stab down, KCC2 mod)
O=C(CCl)NN1C(=O)NC(c2ccccc2)(c2ccccc2)C1=O	V-ATPase pH 12 (no result: Dynein cargo inh, KCC2 mod) | V-ATPase pH SP inactive
CCOc1ccc(C2C(C#N)=C(N)SC(N)=C2C#N)c(OCC)c1	V-ATPase pH 12 | V-ATPase pH SP inactive
Cc1ccc(S(=O)(=O)NC(=O)Nc2ccc(F)cc2)cc1	none
CC1CC(C)(C)NC(=S)N1CCC(=O)NCc1ccc(F)cc1 (stereo not given)	none
CN1CCCC(OC(=O)c2ccccc2F)C1 (stereo not given)	V-ATPase pH 9.4 (no result: Dynein cargo inh, KCC2 mod) | V-ATPase pH SP inactive
N/C(=N\O)c1ccc(N2CCN(c3ncccc3C(F)(F)F)CC2)nc1	V-ATPase pH 26.0 | V-ATPase pH SP inactive
O=C(COc1ccc2ccccc2c1)Nc1nc2ccccc2[nH]1	V-ATPase pH 11 | V-ATPase pH SP inactive
Nn1c(SCC(=O)N2CCOCC2)nnc1-c1ccccc1Cl	none
O=C1C=CC(=Nc2ccc3c(c2)Cc2cc(F)ccc2-3)O1	none (no result: Dynein cargo inh, p-CIP stab down, KCC2 mod) | V-ATPase pH SP 100
Clc1cccc(/C=N/N2CCN(Cc3ccccc3)CC2)c1	V-ATPase pH 14 (no result: Dynein cargo inh, KCC2 mod) | V-ATPase pH SP inactive
COc1ccc(-c2c(-c3ccc(OC)c(F)c3)c3ccccc3n2C)cc1	V-ATPase pH 21 (no result: Dynein cargo inh, p-CIP stab down, KCC2 mod) | V-ATPase pH SP inactive
NC(=O)CSc1nnc(-c2ccc3c(c2)OCO3)o1	V-ATPase pH 5.5 | V-ATPase pH SP inactive
CC1CCCN(S(=O)(=O)c2cccc([N+](=O)[O-])c2)C1 (stereo not given)	none (no result: Dynein cargo inh, KCC2 mod)
Cc1ccc(C(=O)CCC(=O)N2CCN(c3ccccc3O)CC2)cc1	V-ATPase pH 11 (no result: Dynein cargo inh, p-CIP stab down, KCC2 mod) | V-ATPase pH SP inactive
O=C(Cc1cccs1)Nc1nc(-c2ccc(F)c(F)c2)cs1	none (no result: Dynein cargo inh, KCC2 mod)
C=CCNC(=O)/C(=C\c1ccc([N+](=O)[O-])cc1)NC(C)=O	V-ATPase pH 13 | V-ATPase pH SP inactive
